What was measured:
[1] = Plasma concentration in Sprague-Dawley rat model of distension-induced rhythmic bladder contraction at 1 mg/kg, iv measured after 15 mins; type: ADME, organism-based
[2] = Cmax in Sprague-Dawley rat at 10 mg/kg, po administered as single dose by LC-MS/MS method; type: ADME, organism-based; parameters: dose 10 mg/kg, route oral; conditions: in vivo
In short: (§1)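 Single oral (10 mg/kg) or intravenous (1 mg/kg) dose in rats, n = 3. Jugular vein blood taken at 2, 15 and 30 min and 1, 2, 4 and 6 h. Plasma concentrations measured by LC-MS/MS.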

[3] = Volume of distribution at steady state in Sprague-Dawley rat at 1 mg/kg, iv administered as single dose by LC-MS/MS method; type: ADME, organism-based; conditions: in vivo, read-out: Vdss; in short: as §1
[4] = Bioavailability in Sprague-Dawley rat at 10 mg/kg, po administered as single dose by LC-MS/MS method; type: ADME, organism-based; conditions: in vivo; in short: as §1
[5] = Plasma concentration in Sprague-Dawley rat model of distension-induced rhythmic bladder contraction at 10 mg/kg, po measured after 3.5 hrs; type: ADME, organism-based
[6] = Tmax in Sprague-Dawley rat at 10 mg/kg, po administered as single dose by LC-MS/MS method; type: ADME, organism-based; conditions: in vivo; in short: as §1
[7] = Drug metabolism in rat plasma assessed as hydrolyzation of methyl ester to carboxylic acid; type: ADME, cell-free

Row | SMILES | concentration at […] [1] | Cmax [2] | Vd [3] | bioavailability [4] | concentration at 3.5 h [5] | Tmax [6] | Drug metabolism [7]
1 | C[C@H](c1cc(F)cc(F)c1)N(C(=O)c1ccccc1)[C@@H](C(N)=O)c1ccccc1 | 1120 nM | 3230 nM | 1.2 L/kg | 59% | > 1000 nM | 50 min | 
2 | COC(=O)[C@@H](c1ccccc1)N(Cc1cccc(OC)c1)C(=O)c1ccccc1 |  |  |  |  |  |  | Metabolite_Detected

Reference: ChEMBL document CHEMBL3872272, “Synthesis and optimization of novel α-phenylglycinamides as selective TRPM8 antagonists” (Bioorg Med Chem, 2017)
